From ChEMBL document CHEMBL1121612, “Ivermectin, a new broad-spectrum antiparasitic agent” (1980)

How the values were obtained:
Assay type in all cases: functional
Ovis aries [1] = test: Activity against adult gastrointestinal helminths of experimentally infected sheep on oral administration of Haemonchus contortus at 0.1 mg/kg.
Outline: (§1)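 Sheep were given the compound orally, each at one dose, with experimental infections of six gastrointestinal nematode species. The Haemonchus contortus and Trichostrongylus colubriformis strains were benzimidazole-resistant. Efficacy against adult worms was recorded as a categorical score.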

Ovis aries [2] = test: Activity against adult gastrointestinal helminths of experimentally infected sheep on oral administration of Oesophagostomum columbianum at 0.1 mg/kg.
Outline: (§2)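 Sheep were given the compound orally, each at one dose, with concurrent experimental infections of six adult gastrointestinal nematode species. Efficacy against adult worms was recorded as a categorical score for each species.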

Ovis aries [3] = test: Activity against adult gastrointestinal helminths of experimentally infected sheep on oral administration of Trichostrongylus axei at 0.1 mg/kg.; outline: as §2
Ovis aries [4] = test: Activity against adult gastrointestinal helminths of experimentally infected sheep on oral administration of Ostertagia circumcincta at 0.1 mg/kg.; outline: as §2
Ovis aries [5] = test: Activity against adult gastrointestinal helminths of experimentally infected sheep on oral administration of Trichostrongylus colubriformis at 0.1 mg/kg.; outline: as §1
Ovis aries [6] = test: Activity against adult gastrointestinal helminths of experimentally infected sheep on oral administration of Cooperia species at 0.1 mg/kg.; outline: as §2
Ovis aries [7] = test: Activity against adult gastrointestinal helminths of experimentally infected sheep on oral administration of Haemonchus contortus at 0.2 mg/kg.; outline: as §1
Ovis aries [8] = test: Activity against adult gastrointestinal helminths of experimentally infected sheep on oral administration of Ostertagia circumcincta at 0.2 mg/kg.; outline: as §2
Ovis aries [9] = test: Activity against adult gastrointestinal helminths of experimentally infected sheep on oral administration of Oesophagostomum columbianum at 0.2 mg/kg.; outline: as §2
Ovis aries [10] = test: Activity against adult gastrointestinal helminths of experimentally infected sheep on oral administration of Trichostrongylus colubriformis at 0.2 mg/kg.; outline: as §1
Ovis aries [11] = test: Activity against adult gastrointestinal helminths of experimentally infected sheep on oral administration of Trichostrongylus axei at 0.2 mg/kg.; outline: as §2
Ovis aries [12] = test: Activity against adult gastrointestinal helminths of experimentally infected sheep on oral administration of Cooperia species at 0.2 mg/kg.; outline: as §2
Ovis aries [13] = test: Activity against adult gastrointestinal helminths of experimentally infected sheep on oral administration of Oesophagostomum columbianum at 0.3 mg/kg.; outline: as §2
Ovis aries [14] = test: Activity against adult gastrointestinal helminths of experimentally infected sheep on oral administration of Trichostrongylus axei at 0.3 mg/kg.; outline: as §2
Ovis aries [15] = test: Activity against adult gastrointestinal helminths of experimentally infected sheep on oral administration of Cooperia species at 0.3 mg/kg; 75-90; outline: as §2
Ovis aries [16] = test: Activity against adult gastrointestinal helminths of experimentally infected sheep on oral administration of Trichostrongylus colubriformis at 0.3 mg/kg.; outline: as §1
Ovis aries [17] = test: Activity against adult gastrointestinal helminths of experimentally infected sheep on oral administration of Ostertagia circumcincta at 0.3 mg/kg.; outline: as §2
Ovis aries [18] = test: Activity against adult gastrointestinal helminths of experimentally infected sheep on oral administration of Haemonchus contortus at 0.3 mg/kg.; outline: as §1
Ovis aries [19] = test: Activity against adult gastrointestinal helminths of experimentally infected sheep on oral administration of Trichostrongylus axei at 3.0 mg/kg.; outline: as §2
Ovis aries [20] = test: Activity against adult gastrointestinal helminths of experimentally infected sheep on oral administration of Trichostrongylus colubriformis at 3.0 mg/kg.; outline: as §1
Ovis aries [21] = test: Activity against adult gastrointestinal helminths of experimentally infected sheep on oral administration of Haemonchus contortus at 3.0 mg/kg; 50-74; outline: as §1
Ovis aries [22] = test: Activity against adult gastrointestinal helminths of experimentally infected sheep on oral administration of Ostertagia circumcincta at 3.0 mg/kg; 75-90; outline: as §2
Ovis aries [23] = test: Activity against adult gastrointestinal helminths of experimentally infected sheep on oral administration of Oesophagostomum columbianum at 3.0 mg/kg.; outline: as §2
Ovis aries [24] = test: Activity against adult gastrointestinal helminths of experimentally infected sheep on oral administration of Cooperia species at 3.0 mg/kg; 50-74; outline: as §2
Ovis aries [25] = test: Activity against adult gastrointestinal helminths of experimentally infected sheep on oral administration of Ostertagia circumcincta at 0.1 mg/kg; 75-90; outline: as §2
Ovis aries [26] = test: Activity against adult gastrointestinal helminths of experimentally infected sheep on oral administration of Haemonchus contortus at 0.1 mg/kg; 75-90; outline: as §1
Ovis aries [27] = test: Activity against adult gastrointestinal helminths of experimentally infected sheep on oral administration of Cooperia species at 0.1 mg/kg; 75-90; outline: as §2
Ovis aries [28] = test: Activity against adult gastrointestinal helminths of experimentally infected sheep on oral administration of Ostertagia circumcincta at 0.05 mg/kg.
Ovis aries [29] = test: Activity against adult gastrointestinal helminths of experimentally infected sheep on oral administration of Trichostrongylus axei at 0.05 mg/kg.
Ovis aries [30] = test: Activity against adult gastrointestinal helminths of experimentally infected sheep on oral administration of Cooperia species at 0.05 mg/kg.
Ovis aries [31] = test: Activity against adult gastrointestinal helminths of experimentally infected sheep on oral administration of Haemonchus contortus at 0.05 mg/kg.
Outline: (§3)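 Sheep were experimentally infected with benzimidazole-resistant isolates of this species among six gastrointestinal helminths and dosed orally. Efficacy against the adult worms was scored per species.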

Ovis aries [32] = test: Activity against adult gastrointestinal helminths of experimentally infected sheep on oral administration of Oesophagostomum columbianum at 0.05 mg/kg.
Ovis aries [33] = test: Activity against adult gastrointestinal helminths of experimentally infected sheep on oral administration of Trichostrongylus colubriformis at 0.05 mg/kg.; outline: as §3
Ovis aries [34] = test: Activity against adult gastrointestinal helminths of experimentally infected sheep on oral administration of Trichostrongylus axei at 0.2 mg/kg; 50-74; outline: as §2
Ovis aries [35] = test: Activity against adult gastrointestinal helminths of experimentally infected sheep on oral administration of Ostertagia circumcincta at 0.3 mg/kg; 75-90; outline: as §2
Ovis aries [36] = test: Activity against adult gastrointestinal helminths of experimentally infected sheep on oral administration of Cooperia species at 0.3 mg/kg.; outline: as §2
Ovis aries [37] = test: Activity against adult gastrointestinal helminths of experimentally infected sheep on oral administration of Trichostrongylus colubriformis at 0.3 mg/kg; 50-74; outline: as §1
Ovis aries [38] = test: Activity against adult gastrointestinal helminths of experimentally infected sheep on oral administration of Oesophagostomum columbianum at 0.15 mg/kg.; outline: as §2
Ovis aries [39] = test: Activity against adult gastrointestinal helminths of experimentally infected sheep on oral administration of Trichostrongylus colubriformis at 0.15 mg/kg.; outline: as §1
Ovis aries [40] = test: Activity against adult gastrointestinal helminths of experimentally infected sheep on oral administration of Haemonchus contortus at 0.15 mg/kg 75-90; outline: as §1
Ovis aries [41] = test: Activity against adult gastrointestinal helminths of experimentally infected sheep on oral administration of Ostertagia circumcincta at 0.15 mg/kg; 75-90; outline: as §2
Ovis aries [42] = test: Activity against adult gastrointestinal helminths of experimentally infected sheep on oral administration of Trichostrongylus axei at 0.15 mg/kg.; outline: as §2
Ovis aries [43] = test: Activity against adult gastrointestinal helminths of experimentally infected sheep on oral administration of Cooperia species at 0.15 mg/kg.; outline: as §2

COC1CC(OC2C(C)OC(O[C@@H]3/C(C)=C/C[C@@H]4C[C@@H](C[C@]5(CC(O)[C@H](C)[C@@H](C(C)C)O5)O4)OC(=O)[C@@H]4C=C(C)[C@@H](O)[C@H]5OC/C(=C\C=C\[C@@H]3C)[C@]54O)CC2OC)OC(C)C1O (stereo not given in full) [AVERMECTIN B2]
Efficacy (Ovis aries [1]): <50%
Efficacy (Ovis aries [2]): >90%
Efficacy (Ovis aries [3]): >90%
Efficacy (Ovis aries [4]): >90%
Efficacy (Ovis aries [5]): >90%
Efficacy (Ovis aries [6]): >90%

COC1CC(O[C@@H]2/C(C)=C/C[C@@H]3C[C@@H](C[C@]4(CC(O)[C@H](C)[C@@H](C(C)C)O4)O3)OC(=O)[C@@H]3C=C(C)[C@@H](O)[C@H]4OC/C(=C\C=C\[C@@H]2C)[C@]43O)OC(C)C1O (stereo not given in full) [AVERMECTIN B2 MONOSACCHARIDE]
Efficacy (Ovis aries [7]): 50%
Efficacy (Ovis aries [8]): 50%
Efficacy (Ovis aries [9]): >90%
Efficacy (Ovis aries [10]): >90%
Efficacy (Ovis aries [11]): >90%
Efficacy (Ovis aries [12]): >90%

CO[C@H]1C[C@H](O[C@@H]2/C(C)=C/C[C@@H]3C[C@@H](C[C@]4(CC[C@H](C)[C@@H](C(C)C)O4)O3)OC(=O)[C@@H]3C=C(C)[C@@H](O)[C@H]4OC/C(=C\C=C\[C@@H]2C)[C@]43O)O[C@@H](C)[C@@H]1O
Efficacy (Ovis aries [13]): >90%
Efficacy (Ovis aries [14]): >90%
Efficacy (Ovis aries [15]): 75%
Efficacy (Ovis aries [16]): >90%
Efficacy (Ovis aries [17]): >90%
Efficacy (Ovis aries [18]): >90%

CC1=C[C@H]2C(=O)O[C@H]3C[C@@H](C/C=C(\C)[C@@H](O)[C@@H](C)/C=C/C=C4\CO[C@H]([C@@H]1O)[C@@]42O)O[C@@]1(CC[C@H](C)[C@@H](C(C)C)O1)C3
Efficacy (Ovis aries [19]): >90%
Efficacy (Ovis aries [20]): >90%
Efficacy (Ovis aries [21]): 50%
Efficacy (Ovis aries [22]): 75%
Efficacy (Ovis aries [23]): >90%
Efficacy (Ovis aries [24]): 50%

CC[C@H](C)[C@H]1O[C@]2(C=C[C@@H]1C)C[C@@H]1C[C@@H](C/C=C(\C)[C@@H](OC3CC(OC)C(OC4CC(OC)C(O)C(C)O4)C(C)O3)[C@@H](C)/C=C/C=C3\CO[C@@H]4[C@H](OC)C(C)=C[C@@H](C(=O)O1)[C@]34O)O2 (stereo not given in full) [AVERMECTIN A1]
Efficacy (Ovis aries [2]): <50%
Efficacy (Ovis aries [25]): 75%
Efficacy (Ovis aries [3]): <50%
Efficacy (Ovis aries [26]): 75%
Efficacy (Ovis aries [27]): 75%
Efficacy (Ovis aries [5]): <50%

CC[C@H](C)[C@H]1O[C@]2(C=C[C@@H]1C)C[C@@H]1C[C@@H](C/C=C(\C)[C@@H](O[C@H]3C[C@H](OC)[C@@H](O[C@H]4C[C@H](OC)[C@@H](O)[C@H](C)O4)[C@H](C)O3)[C@@H](C)/C=C/C=C3\CO[C@@H]4[C@H](O)C(C)=C[C@@H](C(=O)O1)[C@]34O)O2 [ABAMECTIN COMPONENT B1A]
Efficacy (Ovis aries [28]): >90%
Efficacy (Ovis aries [29]): >90%
Efficacy (Ovis aries [30]): >90%
Efficacy (Ovis aries [31]): >90%
Efficacy (Ovis aries [32]): >90%
Efficacy (Ovis aries [33]): >90%

CC[C@H](C)[C@H]1O[C@]2(CC(O)[C@@H]1C)C[C@@H]1C[C@@H](C/C=C(\C)[C@@H](OC3CC(OC)C(OC4CC(OC)C(O)C(C)O4)C(C)O3)[C@@H](C)/C=C/C=C3\CO[C@@H]4[C@H](OC)C(C)=C[C@@H](C(=O)O1)[C@]34O)O2 (stereo not given in full) [AVERMECTIN A2]
Efficacy (Ovis aries [1]): >90%
Efficacy (Ovis aries [2]): >90%
Efficacy (Ovis aries [3]): >90%
Efficacy (Ovis aries [4]): >90%
Efficacy (Ovis aries [5]): >90%
Efficacy (Ovis aries [6]): <50%

CO[C@H]1C[C@H](O[C@H]2[C@H](C)O[C@@H](O[C@@H]3/C(C)=C/C[C@@H]4C[C@@H](C[C@]5(CC[C@H](C)[C@@H](C(C)C)O5)O4)OC(=O)[C@@H]4CC(C)[C@@H](O)[C@H]5OC/C(=C\C=C\[C@@H]3C)[C@]54O)C[C@@H]2OC)O[C@@H](C)[C@@H]1O (stereo not given in full)
Efficacy (Ovis aries [7]): <50%
Efficacy (Ovis aries [34]): 50%
Efficacy (Ovis aries [8]): <50%
Efficacy (Ovis aries [9]): >90%
Efficacy (Ovis aries [10]): <50%
Efficacy (Ovis aries [12]): <50%

CC[C@H](C)[C@H]1O[C@]2(CC[C@@H]1C)C[C@@H]1C[C@@H](C/C=C(\C)[C@@H](O[C@H]3C[C@H](OC)[C@@H](O[C@H]4C[C@H](OC)[C@@H](O)[C@H](C)O4)[C@H](C)O3)[C@@H](C)/C=C/C=C3\CO[C@@H]4[C@H](OC)C(C)=C[C@@H](C(=O)O1)[C@]34O)O2
Efficacy (Ovis aries [13]): >90%
Efficacy (Ovis aries [35]): 75%
Efficacy (Ovis aries [14]): <50%
Efficacy (Ovis aries [36]): <50%
Efficacy (Ovis aries [37]): 50%
Efficacy (Ovis aries [18]): >90%

COC1CC(O[C@@H]2/C(C)=C/C[C@@H]3C[C@@H](C[C@]4(C=C[C@H](C)[C@@H](C(C)C)O4)O3)OC(=O)[C@@H]3C=C(C)[C@@H](O)[C@H]4OC/C(=C\C=C\[C@@H]2C)[C@]43O)OC(C)C1O (stereo not given in full) [AVERMECTIN B1 MONOSACCHARIDE]
Efficacy (Ovis aries [38]): <50%
Efficacy (Ovis aries [39]): >90%
Efficacy (Ovis aries [40]): 75%
Efficacy (Ovis aries [41]): 75%
Efficacy (Ovis aries [42]): >90%
Efficacy (Ovis aries [43]): >90%
